Measurements from ChEMBL document CHEMBL1159125, “Novel 3-aminopyrazole inhibitors of MK-2 discovered by scaffold hopping strategy” (Bioorg Med Chem Lett, 2010).
The source made the active and inactive calls. The rule behind the calls is not given here.

Experiments:
[1] = Permeability from apical to basolateral side in human Caco-2 cells; type: ADME, cell-based
[2] = biological target: Mitogen-activated protein kinase 14 (Homo sapiens, UniProt Q16539); experiment: Inhibition of p38alpha
[3] = Drug level in po dosed OF1 mouse blood after 1 hr; type: ADME, organism-based, OF; conditions: read-out: Drug uptake
Method in brief: (§1)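 Female OF1 mice, 8 weeks old, dosed orally, then LPS (20 mg/kg) injected 1 h later. Blood taken 1 h after LPS, and compound blood levels quantified by LC–MS/MS.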

[4] = Drug level in OF1 mouse blood at 30 mg/kg, po after 1 hr; type: ADME, organism-based, OF; set-up: dose 30 mg/kg, route oral; conditions: read-out: Drug uptake; method in brief: as §1
[5] = test system: Mus musculus; experiment: Antiinflammatory activity in po dosed OF1 mouse assessed as inhibition of LPS-induced TNFalpha release administered 4 hr prior to LPS challenge measured by ELISA; type: functional; set-up: scale not given: the % may be the effect or the level left
[6] = biological target: Mitogen-activated protein kinase 8 (Homo sapiens, UniProt P45983); experiment: Inhibition of JNK1
[7] = test system: Mus musculus; experiment: Antiinflammatory activity in po dosed OF1 mouse assessed as inhibition of LPS-induced TNFalpha release administered 1 hr prior to LPS challenge measured by ELISA; type: functional
Method in brief: (§2)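 Female OF1 mice, 8 weeks old, given compound orally; LPS (20 mg/kg) injected 1 h later. Blood withdrawn 1 h after LPS. Plasma mouse TNFα measured by ELISA; inhibition reported as percent.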

[8] = test system: THP-1; experiment: Cytotoxicity against human THP1 cells; type: cell-based
[9] = biological target: Cyclin-dependent kinase 2 (Homo sapiens, UniProt P24941); experiment: Inhibition of CDK2
[10] = Drug level in OF1 mouse blood at 100 mg/kg, po after 1 hr; type: ADME, organism-based, OF; set-up: dose 100 mg/kg, route oral; conditions: read-out: Drug uptake; method in brief: as §1
[11] = biological target: Mitogen-activated protein kinase 9 (Homo sapiens, UniProt P45984); experiment: Inhibition of JNK2
[12] = Aqueous solubility at pH 1 to 6.8; type: physicochemical; conditions: aqueous medium
[13] = Drug level in po dosed OF1 mouse blood after 4 hr; type: ADME, organism-based, OF; conditions: read-out: Drug uptake
[14] = test system: Mus musculus; experiment: Antiinflammatory activity in OF1 mouse assessed as inhibition of LPS-induced TNFalpha release at 30 mg/kg, po administered 1 hr prior to LPS challenge measured by ELISA; type: functional, organism-based; set-up: dose 30 mg/kg; method in brief: as §2
[15] = Drug level in po dosed OF1 mouse blood after 6 hr; type: ADME, organism-based, OF; conditions: read-out: Drug uptake
[16] = test system: Mus musculus; experiment: Antiinflammatory activity in po dosed OF1 mouse assessed as inhibition of LPS-induced TNFalpha release administered 6 hr prior to LPS challenge measured by ELISA; type: functional; set-up: scale not given: the % may be the effect or the level left
[17] = test system: Mus musculus; experiment: Antiinflammatory activity in OF1 mouse assessed as inhibition of LPS-induced TNFalpha release at 100 mg/kg, po administered 1 hr prior to LPS challenge; type: functional; method in brief: as §2

Sequence of Mitogen-activated protein kinase 8 (P45983 whole entry): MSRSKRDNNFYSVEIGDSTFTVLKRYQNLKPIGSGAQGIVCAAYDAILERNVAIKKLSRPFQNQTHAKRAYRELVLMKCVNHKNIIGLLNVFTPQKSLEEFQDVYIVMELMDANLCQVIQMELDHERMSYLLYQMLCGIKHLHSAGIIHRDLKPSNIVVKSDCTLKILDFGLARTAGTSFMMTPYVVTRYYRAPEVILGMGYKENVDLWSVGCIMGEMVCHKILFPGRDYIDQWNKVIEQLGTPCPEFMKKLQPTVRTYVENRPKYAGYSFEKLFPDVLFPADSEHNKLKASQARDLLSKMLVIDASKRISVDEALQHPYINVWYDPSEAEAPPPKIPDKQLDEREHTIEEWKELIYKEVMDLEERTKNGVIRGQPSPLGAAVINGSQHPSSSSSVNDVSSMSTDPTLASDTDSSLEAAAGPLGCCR
Sequence of Mitogen-activated protein kinase 9 (P45984 whole entry): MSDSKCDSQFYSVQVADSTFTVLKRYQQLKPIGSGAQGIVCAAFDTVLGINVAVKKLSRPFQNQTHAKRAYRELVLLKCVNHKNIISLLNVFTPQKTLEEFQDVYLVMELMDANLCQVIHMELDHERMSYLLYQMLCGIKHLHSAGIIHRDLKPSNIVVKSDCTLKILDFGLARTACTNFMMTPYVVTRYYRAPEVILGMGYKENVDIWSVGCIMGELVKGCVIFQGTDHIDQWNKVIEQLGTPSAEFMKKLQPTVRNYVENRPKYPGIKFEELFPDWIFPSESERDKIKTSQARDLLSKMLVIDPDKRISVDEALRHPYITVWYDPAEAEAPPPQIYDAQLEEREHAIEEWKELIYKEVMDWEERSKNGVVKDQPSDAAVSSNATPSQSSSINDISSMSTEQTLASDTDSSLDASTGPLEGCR
Sequence of Mitogen-activated protein kinase 14 (Q16539 whole entry): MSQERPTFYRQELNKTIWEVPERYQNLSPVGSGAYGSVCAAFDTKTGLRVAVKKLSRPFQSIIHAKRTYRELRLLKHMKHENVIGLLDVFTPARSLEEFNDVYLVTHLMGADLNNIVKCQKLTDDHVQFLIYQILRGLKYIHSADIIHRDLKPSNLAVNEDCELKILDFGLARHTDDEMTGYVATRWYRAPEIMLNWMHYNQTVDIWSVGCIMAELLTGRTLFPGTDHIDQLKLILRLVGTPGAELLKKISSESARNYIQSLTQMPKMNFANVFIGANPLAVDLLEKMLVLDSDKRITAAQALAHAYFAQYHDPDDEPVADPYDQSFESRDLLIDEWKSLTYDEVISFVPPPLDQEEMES

Papp A→B [1] | IC50 [2] | concentration at 1 h [3] | concentration at 1 h [4] | IC50 [6] | IC50 [9] | concentration at 1 h [10] | IC50 [11] | solubility [12] | concentration at 4 h [13] | concentration at 6 h [15] | SMILES | Activity [5] | inhibition (INH) [7] | IC50 [8] | Activity [14] | Activity [16] | inhibition in vivo at 100 mg/kg [17]
48.3 ×10⁻⁶ cm/s |  |  |  |  |  |  |  |  |  |  | COc1ccc(-n2cc(-c3ccc4c(c3)C(=O)NCC4)c(N)n2)cc1 |  |  |  |  |  | 
 | > 10 µM | 14.1 µM | 1.7 µM | > 10 µM | > 10 µM | 17.4 µM | > 10 µM | < 2 µg/mL | 6.8 µM | 25.8 µM | Nc1nn(-c2cccc(-c3ccc4cc[nH]c4c3)c2)cc1-c1ccc2c(c1)CCNC2=O | 23% | 66% | > 20 µM | inactive | 67% | 68%
